Results: the EternaBench riboswitch data

System: MS2 coat protein
Experiment: apparent Kd, MS2 coat protein; higher = weaker binding; RNA-MaP array; FMN 200 µM where present
Summary of the method: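 The apparent Kd is reported as the median of filtered per-cluster binding-curve fits. To get these curves, designs transcribed by stalled E. coli RNA polymerase on Illumina sequencing-chip clusters were titrated with SNAP-549-labelled MS2 coat protein from 0.7 or 1.5 nM, doubling to 3 µM. Titrations were run without and then with constant ligand in 100 mM Tris-HCl pH 7.5, 80 mM KCl, 4 mM MgCl2, BSA, DTT, yeast tRNA and Tween-20, and green signal was normalised to red-channel RNA signal and control-cluster median Fmax.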

[1] = designed as: OFF switch for flavin mononucleotide, no ligand
[2] = ligand present: flavin mononucleotide, designed as: OFF switch for flavin mononucleotide
[3] = designed as: ON switch for flavin mononucleotide, no ligand
[4] = ligand present: flavin mononucleotide, designed as: ON switch for flavin mononucleotide

Row | Sequence | apparent Kd [1] [nM] | apparent Kd [2] [nM] | apparent Kd [3] [nM] | apparent Kd [4] [nM]
1 | AAAUGCAAUCAAGGAUAUGUAUUAAAGAUAUGAAAACAUGAGGAUCACCCAUGUAUAUGGUGGGAACAGAAGGUGAAUAAGUAA | 223 | 200 | – | –
2 | UUUUUGUAAGAGAAGGAGGACUUCAUGAGGAUCACCCAUGUGUUAGUACUUAGGAUAUUUGACAACAUGAGGAUCACCCAUGUC | – | – | 72 | 70.1
3 | AAACAUGUCCGAGGAUAUCUGGAAACAUUUUCAAGAGAAGGCGGACAUGAGGAUCACCCAUGUCUCUCCUCAUCAACUACAUAU | 8.09 | 59.4 | – | –
4 | AAAAAACAUGAGGAUCACCCAUGUCGAAAGACAUGAGGAUAUGUGUGGAAACCAUACUAUACAGAAGGCAUAAAAA | – | – | 37.8 | 371
5 | UCGAACGGAAACAAAGUCGAUAGACAUGAGGAUCACCCAUGUAAGGAUAUGCCUACUAAAAGUAGGCAGAAGGUACGCGUUCGA | 18.9 | 28.1 | – | –
6 | UCCGUACUAGGAUAUACAGCAAAAUCAAACAAAUUCCUCAAACAUGAGGAUCACCCAUGUAGAAGGAGUACCAA | 17.4 | 14.7 | – | –
7 | UCUCGACAUGAGGAUCACCCAUGUCAGGAUAUUGUAUUGGAGGUGUUUAACCUUAUGGCAAGAAGGGAUGUGUG | 24 | 27.1 | – | –
8 | CUGAGCUGAGGAUAUACAUGAGGAUCACCCAUGUGUUCCAGCUUGGGUACAGGCACAUGUAGAAGGCAGUUCGG | 55.1 | 21.4 | – | –
9 | GGAUCCAACACAGGAUAUGCUGGACUUUGUCCAGCAGAAGGGUGAAGAACAUGAGGAUCACCCAUGUGGAUCCAUACAUUUAAU | – | – | 254 | 15.7
10 | AAAAGUAGAGGAUAUACAUGAGGAUCACCCAUGUAGAAAGGAAGUAUAUAUAUGGCGUGUAGAAGGCUGCAUGA | 34.5 | 32.2 | – | –
11 | UGUCGGAGCAGAGGAUAUACAUGAGGAUCACCCAUGUAAUAAAGUGAAGCCUGGAAACAGGCAAUGUAGAAGGUUGCUCCGACA | 7.2 | 31.5 | – | –
12 | GUAGCUAUCGGAGGAUAUGGGUUGCGGAAACGCACAUGAGGAUCACCCAUGUAAAUAAAUAAUUCCUAGAAGGCCGAUAGCUAC | – | – | 21 | 15
13 | AUUGUAAUGUCAGGAUAUAUUAUAUUUUACAUAGUAGAAGGGAUAAUUAUACUCAUGUACAUGAGGAUCACCCAUGUUAAAUAU | – | – | 179 | 29.6
14 | AAUAAACAUGAGGAUCACCCAUGUCAGGAUAUGCGUCUAUCCUUAUACCAUAGAUACGGCAGAAGGGACUAAUA | 24.9 | 31 | – | –
15 | AGUAAGAUGCAGAAGGUGUUAGCUAGAGCUACGACAUGAGGAUCACCCAUGUACUAGAAACAGUACAAGGAUAUGCAUCUUACA | – | – | 18.1 | 6.28
16 | AGCUAUUACGAAGGAUAUUGUGACAUGAGGAUCACCCAUGUUUUCAUGAUUAAUUGUGAUCACGUCGAGAAGGUUGUACUAACA | – | – | 52.4 | 54.5
17 | GUCAGCUCGUGAGGAUAUACCACACUGCUUCGGCAGUGUAUUAAGAUCACAUGAGGAUCACCCAUGUAGAAGGCACGAGCUGAU | 6.32 | 34.2 | – | –
18 | GGACCACAUCAGGAUAUGACUAGCUUCGGCUAGUCAGAAGGGAUGACAUGAGGAUCACCCAUGUGAUCAGGUCC | 77.5 | 127 | – | –
19 | UCAGGCUUCGAGAAGGACAUGAGGAUCACCCAUGUUAGUUUGAAGCAGCCGUGAGGCUGCAUCAUGUAGGAUAUCGGAGUCUGC | 6.47 | 11.7 | – | –
20 | CAUUAAUUCAUUAUAGUAAUUUUACAGGAUAUGUAACAUGAGGAUCACCCAUGUAUUCUAGGUUAACAGAAGGGUAUUACUUGU | 28.9 | 20.7 | – | –
21 | GGACAUGUCGUCUACAUGAGGAUCACCCAUGUCGAUAGACAUGAGGAUAUCGAUAAGAAUUGUAUCGAGAAGGCAUGCAGGUCC | – | – | 19.8 | 21.6
22 | UUGCGGUCAGGAUAUGCAUGGCGGGACUUGCGUCGUGGCGUGGAGAAGGGACAUGAGGAUCACCCAUGUGGAGC | 54.5 | 59.9 | – | –
23 | GGAUUUACUGAGGAUAUUGCAUUACCCGAUUGAUAAGAAGGCAGAACAUGAGGAUCACCCAUGUGGGUAGUCAA | 17.4 | 16.4 | – | –
24 | UCCUGGCAAGGAUAUACAUGAGGAUCACCCAUGUGGAGUCGAUGCUGAAUUCUAUUGUGUAGAAGGUGCCUUUC | 49.1 | 62.3 | – | –

Row | Sequence | apparent Kd [1] [nM] | apparent Kd [2] [nM] | apparent Kd [3] [nM] | apparent Kd [4] [nM]
25 | UGUCUAUUUGAAGGAUAUCUAAGCAUAAACCAGAGAGAAGGUCAAUUAUACAUGAGGAUCACCCAUGUUGAGAUUAAUGGGUUA | 27.1 | 40.3 | – | –
26 | GUUUUCGCGUGAGGAUAUGCUCGCAUUUCAAGAGCAGAAGGUAUGUCUAUAGACAUGAGGAUCACCCAUGUAUUUAUCAUUGAA | – | – | 226 | 160
27 | CCUUCGUGAGGAUAUCAUAGACAGCUCUCAGAAAUGGUCAAUGAGAAGGCACAUGAGGAUCACCCAUGUGGGUC | 56.3 | 198 | – | –
28 | CAGUACUGAGGAUAUACAUGAGGAUCACCCAUGUCUUAAAAGUAGGAUACUACUAUUAGUAGAAGGCAGUACUG | 13.2 | 34.9 | – | –
29 | GGCCCACAAGGAUAUACAUGAGGAUCACCCAUGUAAAUCUCAGGUAGUAUGUGGGUGUGUAGAAGGUGUUAGCC | 15.2 | 14.4 | – | –
30 | AAUUAUUAUUGAGGAUAUCGUAGUGAAACACUACGAGAAGGCGGUAUAAACAUGAGGAUCACCCAUGUGAGCCUGAUGCUUAUG | 28.9 | 58.9 | – | –
31 | AGUAGAUCAGGAUAUACAUAAAUGAUAAUUAUGUAAAUUCUACAUGAGGAUCACCCAUGUAGAAGGGAUCUACA | 14.4 | 14 | – | –
32 | GCUUUACUGGUCAGGAUAUACAUUUGCUACUCUUUGUAGAAGGGACAUGAGGAUCACCCAUGUACUUUACAUUC | 15.3 | 16.6 | – | –
33 | UUCAGCUCGUGAGGAUAUACAUGUGCUGGAAACAGCACUAAUUAAUUCACAUGAGGAUCACCCAUGUAGAAGGCACGAGCUGAG | 15.7 | 18.1 | – | –
34 | UGCCGGAGCAGAGGAUAUUACAUGAGGAUCACCCAUGUAUGAACCAAUAGCUGGAAACAGCAAUGUAAGAAGGCUGCUCCGACA | 13.4 | 144 | – | –
35 | CUGACGUUUGAAGGAUAUGACAUGUUGAAGCGUAUUGACAGCCCUGCACAUGAGGAUCACCCAUGUCAGAAGGUCAACCGUUGA | 7.11 | 20.3 | – | –
36 | UUAUAAAAGCAGAAGGGCCGAUUAAGGAUCCGCAUGGCGCUGGACAUGAGGAUCACCCAUGUAAGGCAGGAUAUGCAAAAUAAG | 458 | 24.8 | – | –
37 | CGUGUUGACGAAGGAUAUGGAUACAUGAGGAUCACCCAUGUAUAUUUUGUGAUCAUAUUUAUGAUCCAGAAGGUCGUUGACACG | 56.9 | 131 | – | –
38 | GACUCGAAUGUAGGAUAUGCUGAGGAAUACUCAGCAGAAGGACAUGAGGAUCACCCAUGUCAAUGAGUGAAUAAUAAACGAGUC | 29.2 | 224 | – | –
39 | GAUAGGACAGAGAAGGACGUGGCUAGAGAUACUAGCAUAAAGGUCCAAACAUGAGGAUCACCCAUGUAGGAUAUCUGUCCUAUC | 6.59 | 8.89 | – | –
40 | GAUUCGCGUGAGAAGGACAUGAGGAUCACCCAUGUAGGAUAUCACGGUCCGUAGAGGAUUUCAAACCGUACUGGGUCAUAGUGU | – | – | 14.4 | 6.56
41 | AGUGUCAUCGAGAAGGCCCUGACAUGAGGAUCACCCAUGUUGUUACAUGGGAGGAUAUCGAUGAUACAGCUACGUUUCGUAGCA | – | – | 12.8 | 5.05
42 | GCUCGAUGCGCUGAGCACAUGAGGAUCACCCAUGUAAAUGGUCAGGAUAUUUACGUGCUUUAUGUAGAGAAGGGACUAUCGAGC | – | – | 630 | 59.4
43 | GGAUGAUUAAUAGGAUAUUAUUUGUAAAAUGGUUAAGAAGGAUUAAUGAUUUAAACGACCAGAUACAUGAGGAUCACCCAUGUA | – | – | 24.4 | 21.9
44 | CGCCGCACCGGCCUGCGGCAGGGUCAGGAUAUACAUGAGGAUCACCCAUGUGAACGGUGCCCUAUGUAGAAGGGACGAAAAGAA | 22.8 | 37.5 | – | –
45 | UCAUGCAUAGCGAUAUGAUCGAGAGAUCAUGUCGCUAAAUUUAGAAGGACAUGAGGAUCACCCAUGUAGGAUAUGGGAGCAUGC | – | – | 419 | 59.3
46 | UGUCGGAGCAGAGGAUAUUACAUGAGGAUCACCCAUGUAUGAACCAAUAGCUGGAAACAGCAAUGUAAGAAGGCUGCUCCGAAA | 12.3 | 176 | – | –
47 | UUAUGAGCGAUAGGAUAUACUGAGAUUGAAUGGGUAGAAGGAUCAAUUGUGUGGAAGACAUGAGGAUCACCCAUGUUACGGGCC | – | – | 104 | 337
48 | CCUCCGUAUGAGGAUAUCGUCCAGGAAACUGGACGAGAAGGCAUGACAUGAGGAUCACCCAUGUUAACGUGAUG | 19.8 | 52.1 | – | –
